Data published in ChEMBL document CHEMBL5335790, “Design, synthesis and biological evaluation of novel 2,4-thiazolidinedione derivatives able to target the human BAG3 protein” (Eur J Med Chem, 2023).
The source made the active and inactive calls. No cut-off for these calls is given here.

Assays:
[1] = Cytotoxicity against PHA stimulated human PBMC cells assessed as cell growth inhibition incubated for 72 hrs by MTT assay; format: toxicity, cell-based
HD-MB03 [2] = test: Sensitization of chemotherapy induced cytotoxicity against human HD-MB03 cells assessed as inhibition of cell growth at 20 uM incubated for 72 hrs in presence of 0.25 unit of vincristine, etoposide, cisplatin, cyclophosphamide by resazurin dye based analysis (reference value: 73.44 +/- 0.92%); format: functional
HD-MB03 [3] = test: Sensitization of chemotherapy induced cytotoxicity against human HD-MB03 cells assessed as inhibition of cell growth at 2.5 uM incubated for 72 hrs in presence of 0.5 unit of vincristine, etoposide, cisplatin, cyclophosphamide by resazurin dye based analysis (reference value: 83.74+/- 0.54%); format: functional
HD-MB03 [4] = test: Sensitization of chemotherapy induced cytotoxicity against human HD-MB03 cells assessed as inhibition of cell growth at 20 uM incubated for 72 hrs in presence of 1 unit of vincristine, etoposide, cisplatin, cyclophosphamide by resazurin dye based analysis (reference value: 91.53 +/- 1.15%); format: functional
HD-MB03 [5] = test: Induction of cell cycle arrest in human HD-MB03 cells assessed as accumulation of cells at G2/M phase at 10 uM incubated for 48 hrs by RNase/PI staining based cytofluorimetric analysis (reference value: 4.4%); format: functional
HD-MB03 [6] = test: Sensitization of chemotherapy induced cytotoxicity against human HD-MB03 cells assessed as inhibition of cell growth at 5 uM incubated for 72 hrs in presence of 0.25 unit of vincristine, etoposide, cisplatin, cyclophosphamide by resazurin dye based analysis (reference value: 73.44 +/- 0.92%); format: functional
HD-MB03 [7] = test: Sensitization of chemotherapy induced cytotoxicity against human HD-MB03 cells assessed as inhibition of cell growth at 5 uM incubated for 72 hrs in presence of 2 unit of vincristine, etoposide, cisplatin, cyclophosphamide by resazurin dye based analysis (reference value: 97.7 +/- 1.3%); format: functional
HD-MB03 [8] = test: Sensitization of chemotherapy induced cytotoxicity against human HD-MB03 cells assessed as inhibition of cell growth at 2.5 uM incubated for 72 hrs in presence of 0.25 unit of vincristine, etoposide, cisplatin, cyclophosphamide by resazurin dye based analysis (reference value: 73.44 +/- 0.92%); format: functional
HD-MB03 [9] = test: Sensitization of chemotherapy induced cytotoxicity against human HD-MB03 cells assessed as inhibition of cell growth at 2.5 uM incubated for 72 hrs in presence of 2 unit of vincristine, etoposide, cisplatin, cyclophosphamide by resazurin dye based analysis (reference value: 97.7 +/- 1.3%); format: functional
RS4-11 = test: Antiproliferative activity against human RS4-11 cells assessed as cell growth inhibition incubated for 72 hrs by resazurin dye based analysis; format: functional
Outline: (§1)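 Cells seeded at 2000/well, treated 24 h later with compounds in a 6-point 2-fold dose series, duplicate wells, two independent experiments. After 72 h, resazurin was added at 44 µM final for 3 h at 37 °C and fluorescence was read at 590 nm. Viability was normalized to 1 µM bortezomib (positive) and 0.5% DMSO (negative) controls. GI50 is the mean ± SEM of dose-response curves.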

HD-MB03 [10] = test: Induction of cell cycle arrest in human HD-MB03 cells assessed as accumulation of cells at S phase at 10 uM incubated for 72 hrs by RNase/PI staining based cytofluorimetric analysis (reference value: 40.9%); format: functional
HD-MB03 [11] = test: Induction of cell cycle arrest in human HD-MB03 cells assessed as accumulation of cells at G1 phase at 10 uM incubated for 48 hrs by RNase/PI staining based cytofluorimetric analysis (reference value: 54.7%); format: functional
HD-MB03 [12] = test: Sensitization of chemotherapy induced cytotoxicity against human HD-MB03 cells assessed as inhibition of cell growth at 10 uM incubated for 72 hrs in presence of 0.5 unit of vincristine, etoposide, cisplatin, cyclophosphamide by resazurin dye based analysis (reference value: 83.74+/- 0.54%); format: functional
HD-MB03 [13] = test: Sensitization of chemotherapy induced cytotoxicity against human HD-MB03 cells assessed as inhibition of cell growth at 2.5 uM incubated for 72 hrs in presence of 0.12 unit of vincristine, etoposide, cisplatin, cyclophosphamide by resazurin dye based analysis (reference value: 51.43 +/- 1.17%); format: functional
HD-MB03 [14] = test: Sensitization of chemotherapy induced cytotoxicity against human HD-MB03 cells assessed as inhibition of cell growth at 5 uM incubated for 72 hrs in presence of 1 unit of vincristine, etoposide, cisplatin, cyclophosphamide by resazurin dye based analysis (reference value: 91.53 +/- 1.15%); format: functional
HD-MB03 [15] = test: Cytotoxicity against human HD-MB03 cells assessed as inhibition of cell growth at 2.5 uM incubated for 72 hrs by resazurin dye based analysis relative to control; format: functional
Outline: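 Resazurin viability in HD-MB03 cells, 2000/well, single-agent arm of the 6x6 matrix. Inhibitor was added 24 h after seeding, in a 6-point 2-fold series, duplicates, two independent experiments. After 72 h exposure, resazurin was added at 44 µM final for 3 h at 37 °C and fluorescence read at 590 nm. Viability normalized to 1 µM bortezomib and 0.5% DMSO controls.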

HD-MB03 [16] = test: Induction of cell cycle arrest in human HD-MB03 cells assessed as accumulation of cells at S phase at 10 uM incubated for 48 hrs by RNase/PI staining based cytofluorimetric analysis (reference value: 40.9%); format: functional
[17] = target: BAG family molecular chaperone regulator 3 (Homo sapiens, UniProt O95817); test: Binding affinity to CM4 sensorchip immobilized glycosylated C-terminal His tagged human BAG3 transfected in HEK293T cells assessed as dissociation constant by SPR analysis
Sequence of BAG family molecular chaperone regulator 3 (O95817 whole entry): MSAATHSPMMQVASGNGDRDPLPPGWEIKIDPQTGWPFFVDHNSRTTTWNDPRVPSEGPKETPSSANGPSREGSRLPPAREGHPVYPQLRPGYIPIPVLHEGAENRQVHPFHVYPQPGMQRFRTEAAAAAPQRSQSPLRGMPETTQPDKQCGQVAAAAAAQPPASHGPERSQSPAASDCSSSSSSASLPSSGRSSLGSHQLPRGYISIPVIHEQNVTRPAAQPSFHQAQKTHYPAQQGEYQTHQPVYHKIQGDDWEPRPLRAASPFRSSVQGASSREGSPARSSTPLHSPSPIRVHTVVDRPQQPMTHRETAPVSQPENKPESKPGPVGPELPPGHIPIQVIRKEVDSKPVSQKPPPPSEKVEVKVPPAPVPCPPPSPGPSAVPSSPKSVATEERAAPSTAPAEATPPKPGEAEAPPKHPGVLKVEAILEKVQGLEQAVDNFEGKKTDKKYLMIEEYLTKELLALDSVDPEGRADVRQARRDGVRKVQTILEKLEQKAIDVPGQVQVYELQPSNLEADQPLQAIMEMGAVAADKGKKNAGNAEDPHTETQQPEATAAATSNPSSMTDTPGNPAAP
Outline: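 SPR single-cycle kinetics on CM4-immobilized HEK-293T-expressed BAG3-His. Increasing compound concentrations in PBS with 5% DMSO and 0.05% P20 were injected at 30 µL/min without regeneration between injections, with blank subtraction. Kd from steady-state analysis, reported as mean ± SEM and compared by Student t-test.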

HD-MB03 [18] = test: Sensitization of chemotherapy induced cytotoxicity against human HD-MB03 cells assessed as inhibition of cell growth at 10 uM incubated for 72 hrs in presence of 2 unit of vincristine, etoposide, cisplatin, cyclophosphamide by resazurin dye based analysis (reference value: 97.7 +/- 1.3%); format: functional
HD-MB03 [19] = test: Sensitization of chemotherapy induced cytotoxicity against human HD-MB03 cells assessed as inhibition of cell growth at 1.25 uM incubated for 72 hrs in presence of 0.12 unit of vincristine, etoposide, cisplatin, cyclophosphamide by resazurin dye based analysis (reference value: 51.43 +/- 1.17%); format: functional
HD-MB03 [20] = test: Induction of apoptosis in human HD-MB03 cells assessed as increase in total apoptotic cells at 20 uM incubated for 24 hrs in presence of chloroquine by Annexin V-FITC/PI staining based cytofluorimetric analysis; format: functional, cell-based
Outline: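 HD-MB03 cells exposed to 20 µM with or without chloroquine for 24 h, then stained with annexin V-FITC and PI for flow cytometry. Mean ± SEM of three independent experiments.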

A549 = test: Antiproliferative activity against human A549 cells assessed as cell growth inhibition incubated for 72 hrs by resazurin dye based analysis; format: functional; outline: as §1
HD-MB03 [21] = test: Induction of cell cycle arrest in human HD-MB03 cells assessed as accumulation of cells at G1 phase at 10 uM incubated for 72 hrs by RNase/PI staining based cytofluorimetric analysis (reference value: 54.7%); format: functional

GI50 (RS4-11): 6.7 µM | Kd [17]: 45 µM | GI50 (A549): 28 µM
SMILES: CC(C(=O)N1CCOCC1)N1C(=O)S/C(=C\c2cccc(O)c2O)C1=O (racemic)
GI50 at 72 h [1]: > 100 µM | inhibition at 20 µM (HD-MB03 [2]): 80.8% | inhibition at 2.5 µM (HD-MB03 [3]): 83.3% | inhibition at 20 µM (HD-MB03 [4]): 89.1% | Activity (HD-MB03 [5]): 6.11% | inhibition at 5 µM (HD-MB03 [6]): 76.7% | inhibition at 5 µM (HD-MB03 [7]): 95.2% | inhibition at 2.5 µM (HD-MB03 [8]): 69.9% | inhibition at 2.5 µM (HD-MB03 [9]): 95.4% | Activity (HD-MB03 [10]): 24.8% | Activity (HD-MB03 [11]): 52.45% | inhibition at 10 µM (HD-MB03 [12]): 89.1% | inhibition at 2.5 µM (HD-MB03 [13]): 53.4% | inhibition at 5 µM (HD-MB03 [14]): 92% | inhibition at 2.5 µM (HD-MB03 [15]): -8.3% | Activity (HD-MB03 [16]): 41.44% | inhibition at 10 µM (HD-MB03 [18]): 93.2% | inhibition at 1.25 µM (HD-MB03 [19]): 47.7% | Activity (HD-MB03 [20]): Active | Activity (HD-MB03 [21]): 74%
